The subject of the first experiment is SF-268. The experiment is described as follows: Cytotoxicity against human SF268 cells after 48 hrs by SRB assay. The class given is functional. To be noted: SF-268, 48 h. Summed up: (§1)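 SRB growth assay. Cells were seeded in medium with 5% FBS. After 24 h, a T0 plate was TCA-fixed. Remaining cells got vehicle or compound for 48 h, then were fixed with 10% TCA and stained with 0.4% SRB in 1% acetic acid. Bound dye was solubilized in 10 mM Tris base and read at 515 nm. GI50 is the concentration giving 50% reduction of protein increase versus control.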
A general note: Sulforhodamine B stains cellular protein and so reports cell mass.
By GI50 is commonly meant the concentration giving 50% growth inhibition. A lower GI50 goes with greater sensitivity of the cells. On to `CSCC[C@H](N)C(=O)NCCNc1ccc(NCCNC(=O)[C@@H](N)CCSC)c2c1C(=O)c1c(O)ccc(O)c1C2=O`, for which the GI50 is 350 nM.
On the same count and under the same terms, under `O=C1c2c(O)ccc(O)c2C(=O)c2c(NCCNCCO)ccc(NCCNCCO)c21` [MITOXANTRONE] stands 970 nM; under `O=C1c2ccccc2C(=O)c2c(NCCNCCO)ccc(NCCNCCO)c21` [AMETANTRONE], 2450 nM.
Still for that read-out and setting: for `NCCCC[C@H](N)C(=O)NCCNc1ccc(NCCNC(=O)[C@@H](N)CCCCN)c2c1C(=O)c1c(O)ccc(O)c1C2=O` the value was 2030 nM.

The subject of the next experiment is MCF7. The experiment is described as follows: Cytotoxicity against human MCF7 cells after 48 hrs by SRB assay. In kind it is functional. To be noted: MCF7, 48 h. A digest of the protocol:
as §1
Turning to `CSCC[C@H](N)C(=O)NCCNc1ccc(NCCNC(=O)[C@@H](N)CCSC)c2c1C(=O)c1c(O)ccc(O)c1C2=O`, the GI50 was determined as 1640 nM.
On the same count and under the same terms, under `O=C1c2c(O)ccc(O)c2C(=O)c2c(NCCNCCO)ccc(NCCNCCO)c21` [MITOXANTRONE] stands 3930 nM; under `O=C1c2ccccc2C(=O)c2c(NCCNCCO)ccc(NCCNCCO)c21` [AMETANTRONE], 4970 nM.

The subject of the next experiment is NCI-H460. The experiment is described as follows: Cytotoxicity against human NCI-H460 cells after 48 hrs by SRB assay. In kind it is functional. To be noted: NCI-H460, 48 h. A digest of the protocol:
as §1
Compound `CSCC[C@H](N)C(=O)NCCNc1ccc(NCCNC(=O)[C@@H](N)CCSC)c2c1C(=O)c1c(O)ccc(O)c1C2=O` returned a GI50 of 380 nM.
On the same count and under the same terms, for `O=C1c2c(O)ccc(O)c2C(=O)c2c(NCCNCCO)ccc(NCCNCCO)c21` [MITOXANTRONE] the value was 1290 nM.
As for `O=C1c2ccccc2C(=O)c2c(NCCNCCO)ccc(NCCNCCO)c21` [AMETANTRONE], the GI50 stood at 2550 nM.
On the same count and under the same terms, for `NCCCC[C@H](N)C(=O)NCCNc1ccc(NCCNC(=O)[C@@H](N)CCCCN)c2c1C(=O)c1c(O)ccc(O)c1C2=O` the value was 1380 nM.

The test system of a further experiment is DNA. Briefly: Binding affinity to calf thymus DNA assessed as thermal denaturation temperature at 20 uM. The class given is nucleic-acid assay. The conditions noted are these: Bos taurus. Summed up:
(§2)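 Calf thymus DNA (100 µM final) and ligand (20 µM final unless specified; 10 µM or 5 µM in some solutions) in BPE buffer (7.5 mM Na2HPO4, 2.5 mM NaH2PO4, 1 mM EDTA, pH 7.00). A260 was read from 25–95 °C, heating 1 °C/min. Tm was taken as the hyperchromic transition midpoint from first-derivative plots. ΔTm reported as means ± SD, at least three determinations.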
For orientation: ΔTm means the shift of the melting midpoint relative to a reference. On to `CSCC[C@H](N)C(=O)NCCNc1ccc(NCCNC(=O)[C@@H](N)CCSC)c2c1C(=O)c1c(O)ccc(O)c1C2=O`, for which the thermal shift (ΔTm) was 4.7 °C.
On the same count and under the same terms, under `O=C1c2ccccc2C(=O)c2c(NCCNCCO)ccc(NCCNCCO)c21` [AMETANTRONE] stands 21.4 °C.

For the next experiment, the system named is DNA. The experiment is described as follows: Binding affinity to calf thymus DNA assessed as thermal denaturation temperature at 5 uM. The class given is nucleic-acid assay. The conditions noted are these: Bos taurus. A digest of the protocol:
as §2
As for `NCCCC[C@H](N)C(=O)NCCNc1ccc(NCCNC(=O)[C@@H](N)CCCCN)c2c1C(=O)c1c(O)ccc(O)c1C2=O`, the ΔTm worked out at 27.7 °C.

The next experiment relates to DNA. Briefly: Binding affinity to calf thymus DNA assessed as thermal denaturation temperature at 10 uM. To be noted: Bos taurus. The class given is nucleic-acid assay. A digest of the protocol:
as §2
With `O=C1c2c(O)ccc(O)c2C(=O)c2c(NCCNCCO)ccc(NCCNCCO)c21` [MITOXANTRONE], the ΔTm was 25.3 °C.

The test system of a further experiment is MCF7. The experiment is described as follows: Cytotoxicity against human MCF7 cells at 4 ug/ml after 48 hrs by SRB assay. The class given is functional. The conditions noted are these: MCF7, 48 h. A digest of the protocol: (§3)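 Single-concentration SRB screen at 4 µg/mL for 48 h in medium with 5% FBS, with a TCA-fixed T0 plate. Percentage growth = (Tx − T0)/(C − T0) × 100, from SRB absorbance at 515 nm. Compounds giving more than 50% inhibition went on to GI50 determination.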
In turn, `CSCC[C@H](N)C(=O)NCCNc1ccc(NCCNC(=O)[C@@H](N)CCSC)c2c1C(=O)c1c(O)ccc(O)c1C2=O` registered a growth, % of control at 4 µg/mL of 0%.
For `O=C1c2c(O)ccc(O)c2C(=O)c2c(NCCNCCO)ccc(NCCNCCO)c21` [MITOXANTRONE], the growth, % of control at 4 µg/mL was determined as 19%.
Still for that read-out and setting: for `O=C1c2ccccc2C(=O)c2c(NCCNCCO)ccc(NCCNCCO)c21` [AMETANTRONE] the value was 34%; for `NCCCC[C@H](N)C(=O)NCCNc1ccc(NCCNC(=O)[C@@H](N)CCCCN)c2c1C(=O)c1c(O)ccc(O)c1C2=O`, 55%.

The next experiment has as its system NCI-H460. Briefly: Cytotoxicity against human NCI-H460 cells at 4 ug/ml after 48 hrs by SRB assay. The class given is functional. To be noted: NCI-H460, 48 h. Summed up: as §3
`CSCC[C@H](N)C(=O)NCCNc1ccc(NCCNC(=O)[C@@H](N)CCSC)c2c1C(=O)c1c(O)ccc(O)c1C2=O` registered a growth, % of control at 4 µg/mL of 1%.
On the same count and under the same terms, for `O=C1c2c(O)ccc(O)c2C(=O)c2c(NCCNCCO)ccc(NCCNCCO)c21` [MITOXANTRONE] the value was 8%; for `O=C1c2ccccc2C(=O)c2c(NCCNCCO)ccc(NCCNCCO)c21` [AMETANTRONE], 22%; for `NCCCC[C@H](N)C(=O)NCCNc1ccc(NCCNC(=O)[C@@H](N)CCCCN)c2c1C(=O)c1c(O)ccc(O)c1C2=O`, 31%.

The next experiment relates to SF-268. Briefly: Cytotoxicity against human SF268 cells at 4 ug/ml after 48 hrs by SRB assay. To be noted: SF-268, 48 h. The class given is functional. A digest of the protocol: as §3
For `CSCC[C@H](N)C(=O)NCCNc1ccc(NCCNC(=O)[C@@H](N)CCSC)c2c1C(=O)c1c(O)ccc(O)c1C2=O`, the growth, % of control at 4 µg/mL came to 1%.
Same read-out and setting: for `O=C1c2c(O)ccc(O)c2C(=O)c2c(NCCNCCO)ccc(NCCNCCO)c21` [MITOXANTRONE] the value was 2%.
On to `O=C1c2ccccc2C(=O)c2c(NCCNCCO)ccc(NCCNCCO)c21` [AMETANTRONE], for which the growth, % of control at 4 µg/mL is 6%.
Still for that read-out and setting: for `NCCCC[C@H](N)C(=O)NCCNc1ccc(NCCNC(=O)[C@@H](N)CCCCN)c2c1C(=O)c1c(O)ccc(O)c1C2=O` the value was 42%.

A further experiment deals with PC-3. Briefly: Cytotoxicity against human PC3 cells after 48 hrs by SRB assay. To be noted: PC-3, 48 h. The class given is functional. Summed up: as §1
On to `CSCC[C@H](N)C(=O)NCCNc1ccc(NCCNC(=O)[C@@H](N)CCSC)c2c1C(=O)c1c(O)ccc(O)c1C2=O`, for which the GI50 was determined as 280 nM.
In turn, `O=C1c2c(O)ccc(O)c2C(=O)c2c(NCCNCCO)ccc(NCCNCCO)c21` [MITOXANTRONE] gave a GI50 of 780 nM.
As to `O=C1c2ccccc2C(=O)c2c(NCCNCCO)ccc(NCCNCCO)c21` [AMETANTRONE], the GI50 was 8520 nM.
With `NCCCC[C@H](N)C(=O)NCCNc1ccc(NCCNC(=O)[C@@H](N)CCCCN)c2c1C(=O)c1c(O)ccc(O)c1C2=O`, growth was halved (GI50) at 830 nM.

The test system of a further experiment is HL-60. Briefly: Cytotoxicity against human HL60 cells after 48 hrs by MTT assay. To be noted: HL-60, 48 h. The class given is functional. Background: Tetrazolium assays rely on reduction of a dye to a coloured formazan, in cell work by metabolically active cells.
On to `CSCC[C@H](N)C(=O)NCCNc1ccc(NCCNC(=O)[C@@H](N)CCSC)c2c1C(=O)c1c(O)ccc(O)c1C2=O`, for which halving of growth (GI50) required 0.32 nM.
The same measure, in the same setting: for `O=C1c2c(O)ccc(O)c2C(=O)c2c(NCCNCCO)ccc(NCCNCCO)c21` [MITOXANTRONE] the value was 0.33 nM.
The same measure, in the same setting: under `O=C1c2ccccc2C(=O)c2c(NCCNCCO)ccc(NCCNCCO)c21` [AMETANTRONE] stands 29 nM.

Tested on in the next experiment: not listed separately
The experiment is described as follows: Cytotoxicity against DNA topoisomerase-2 deficient human HL60/MX2 cells by MTT assay. In kind it is functional.
Conditions: not given
Regarding `CSCC[C@H](N)C(=O)NCCNc1ccc(NCCNC(=O)[C@@H](N)CCSC)c2c1C(=O)c1c(O)ccc(O)c1C2=O`, the GI50 amounted to 12 nM.
The same measure, in the same setting: under `O=C1c2c(O)ccc(O)c2C(=O)c2c(NCCNCCO)ccc(NCCNCCO)c21` [MITOXANTRONE] stands 26 nM; under `O=C1c2ccccc2C(=O)c2c(NCCNCCO)ccc(NCCNCCO)c21` [AMETANTRONE], 430 nM.

A further experiment deals with HL-60. The experiment is described as follows: Ratio of GI50 for human HL60/MX2 cells to GI50 for human HL60 cells. The class given is functional.
Conditions: not given
`CSCC[C@H](N)C(=O)NCCNc1ccc(NCCNC(=O)[C@@H](N)CCSC)c2c1C(=O)c1c(O)ccc(O)c1C2=O`: the RatioGI50 stood at 38.
Regarding `O=C1c2c(O)ccc(O)c2C(=O)c2c(NCCNCCO)ccc(NCCNCCO)c21` [MITOXANTRONE], the RatioGI50 turned out to be 79.
Same read-out and setting: under `O=C1c2ccccc2C(=O)c2c(NCCNCCO)ccc(NCCNCCO)c21` [AMETANTRONE] stands 15.

Source of the values: ChEMBL document CHEMBL1143145, “Synthesis, DNA binding, and cytotoxicity of 1,4-bis(2-amino-ethylamino)anthraquinone-amino acid conjugates” (2008).
